What was measured:
[1] = biological target: Tyrosine-protein kinase Fes/Fps (Homo sapiens) (UniProt P07332); experiment: Competitive binding affinity to FES (unknown origin) at 10 uM in presence of ATP relative to control
In short: (§1)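 In vitro ATP-site competition binding assay, part of profiling against a diverse panel of 128 kinases. Each compound was tested at a single concentration of 10 µM. Kinome selectivity was summarized as S15 selectivity scores.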

[2] = biological target: Epidermal growth factor receptor (Homo sapiens) (UniProt P00533); experiment: Competitive binding affinity to EGFR (unknown origin) at 10 uM in presence of ATP relative to control
[3] = biological target: T1, Myotonin-protein kinase (Homo sapiens) (UniProt Q09013); experiment: Competitive binding affinity to DMPK (unknown origin) at 10 uM in presence of ATP relative to control
T1 sequence (whole entry): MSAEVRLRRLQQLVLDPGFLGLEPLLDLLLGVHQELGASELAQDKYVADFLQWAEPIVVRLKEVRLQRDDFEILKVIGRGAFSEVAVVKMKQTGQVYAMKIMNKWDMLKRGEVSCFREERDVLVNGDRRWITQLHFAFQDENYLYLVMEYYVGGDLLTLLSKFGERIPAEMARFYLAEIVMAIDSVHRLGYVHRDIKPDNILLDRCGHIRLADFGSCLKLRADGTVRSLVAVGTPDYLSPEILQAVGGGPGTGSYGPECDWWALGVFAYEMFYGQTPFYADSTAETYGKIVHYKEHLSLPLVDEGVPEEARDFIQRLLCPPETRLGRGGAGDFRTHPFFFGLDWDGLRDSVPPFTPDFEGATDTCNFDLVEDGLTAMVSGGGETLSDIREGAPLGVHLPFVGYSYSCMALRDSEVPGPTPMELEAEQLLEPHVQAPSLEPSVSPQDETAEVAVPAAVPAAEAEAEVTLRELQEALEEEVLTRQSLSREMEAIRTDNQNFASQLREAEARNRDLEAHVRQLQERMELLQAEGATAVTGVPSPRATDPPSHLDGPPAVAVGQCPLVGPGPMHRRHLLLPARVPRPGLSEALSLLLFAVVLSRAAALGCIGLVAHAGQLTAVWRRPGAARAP

[4] = biological target: Calcium/calmodulin-dependent protein kinase type II subunit alpha (Homo sapiens) (UniProt Q9UQM7); experiment: Competitive binding affinity to CAMK2A (unknown origin) at 10 uM in presence of ATP relative to control
[5] = biological target: Tyrosine-protein kinase Blk (Homo sapiens) (UniProt P51451); experiment: Competitive binding affinity to BLK (unknown origin) at 10 uM in presence of ATP relative to control
[6] = biological target: 5'-AMP-activated protein kinase catalytic subunit alpha-1 (Homo sapiens) (UniProt Q13131); experiment: Competitive binding affinity to AMPKalpha1 (unknown origin) at 10 uM in presence of ATP relative to control
[7] = biological target: Tyrosine-protein kinase Yes (Homo sapiens) (UniProt P07947); experiment: Competitive binding affinity to YES (unknown origin) at 10 uM in presence of ATP relative to control
In short: (§2)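 In vitro ATP-site competition binding assay across a diverse panel of 128 kinases, with compound tested at a single concentration. Kinase selectivity scores (S15) were calculated from the panel profiles.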

[8] = biological target: T2, Dual specificity protein kinase TTK (Homo sapiens) (UniProt P33981); experiment: Competitive binding affinity to TTK (unknown origin) at 10 uM in presence of ATP relative to control
T2 sequence (whole entry): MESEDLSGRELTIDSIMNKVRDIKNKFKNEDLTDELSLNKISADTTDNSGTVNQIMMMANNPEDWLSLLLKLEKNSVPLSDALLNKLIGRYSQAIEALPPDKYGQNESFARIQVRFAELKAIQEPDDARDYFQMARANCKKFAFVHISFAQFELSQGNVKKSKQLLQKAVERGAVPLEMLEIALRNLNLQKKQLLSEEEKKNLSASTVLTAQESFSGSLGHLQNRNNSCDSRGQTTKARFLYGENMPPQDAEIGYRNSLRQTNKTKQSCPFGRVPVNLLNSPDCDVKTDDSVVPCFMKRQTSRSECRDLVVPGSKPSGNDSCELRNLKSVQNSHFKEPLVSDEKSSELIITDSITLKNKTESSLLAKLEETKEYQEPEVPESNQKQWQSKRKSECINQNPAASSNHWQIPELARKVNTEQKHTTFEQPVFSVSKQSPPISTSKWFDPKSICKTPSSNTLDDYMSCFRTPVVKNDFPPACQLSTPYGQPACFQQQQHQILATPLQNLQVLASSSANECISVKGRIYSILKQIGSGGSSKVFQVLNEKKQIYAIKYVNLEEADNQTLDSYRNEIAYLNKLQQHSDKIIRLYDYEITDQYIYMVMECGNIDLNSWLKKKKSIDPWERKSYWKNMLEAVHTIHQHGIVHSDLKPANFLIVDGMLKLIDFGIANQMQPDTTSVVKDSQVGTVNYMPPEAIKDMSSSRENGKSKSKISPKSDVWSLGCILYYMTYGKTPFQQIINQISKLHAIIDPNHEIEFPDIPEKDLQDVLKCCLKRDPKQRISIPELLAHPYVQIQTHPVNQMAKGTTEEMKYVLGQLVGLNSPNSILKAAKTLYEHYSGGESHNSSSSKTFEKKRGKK
In short: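 In vitro ATP-site competition binding assay across a diverse panel of 128 kinases, with each compound tested at a single concentration. Kinase binding is expressed relative to control.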

[9] = biological target: Ribosomal protein S6 kinase alpha-5 (Homo sapiens) (UniProt O75582); experiment: Competitive binding affinity to RPS6KA5 kinase domain 1 (unknown origin) at 10 uM in presence of ATP relative to control; in short: as §2
[10] = biological target: Serine/threonine-protein kinase PAK 6 (Homo sapiens) (UniProt Q9NQU5); experiment: Competitive binding affinity to PAK6 (unknown origin) at 10 uM in presence of ATP relative to control; in short: as §2
[11] = biological target: Serine/threonine-protein kinase PAK 1 (Homo sapiens) (UniProt Q13153); experiment: Competitive binding affinity to PAK1 (unknown origin) at 10 uM in presence of ATP relative to control; in short: as §2
[12] = biological target: MAP kinase-interacting serine/threonine-protein kinase 2 (Homo sapiens) (UniProt Q9HBH9); experiment: Competitive binding affinity to MKNK2 (unknown origin) at 10 uM in presence of ATP relative to control; in short: as §2
LIM domain kinase 1 = LIM domain kinase 1 (Homo sapiens, UniProt P53667); experiment: Competitive binding affinity to LIMK1 (unknown origin) at 10 uM in presence of ATP relative to control; in short: as §1
[13] = biological target: Insulin-like growth factor 1 receptor (Homo sapiens) (UniProt P08069); experiment: Competitive binding affinity to IGF1R (unknown origin) at 10 uM in presence of ATP relative to control; in short: as §1
[14] = biological target: Tyrosine-protein kinase HCK (Homo sapiens) (UniProt P08631); experiment: Competitive binding affinity to HCK (unknown origin) at 10 uM in presence of ATP relative to control; in short: as §1
Sequence of Tyrosine-protein kinase HCK (Homo sapiens) (P08631 2-526 limits assumed): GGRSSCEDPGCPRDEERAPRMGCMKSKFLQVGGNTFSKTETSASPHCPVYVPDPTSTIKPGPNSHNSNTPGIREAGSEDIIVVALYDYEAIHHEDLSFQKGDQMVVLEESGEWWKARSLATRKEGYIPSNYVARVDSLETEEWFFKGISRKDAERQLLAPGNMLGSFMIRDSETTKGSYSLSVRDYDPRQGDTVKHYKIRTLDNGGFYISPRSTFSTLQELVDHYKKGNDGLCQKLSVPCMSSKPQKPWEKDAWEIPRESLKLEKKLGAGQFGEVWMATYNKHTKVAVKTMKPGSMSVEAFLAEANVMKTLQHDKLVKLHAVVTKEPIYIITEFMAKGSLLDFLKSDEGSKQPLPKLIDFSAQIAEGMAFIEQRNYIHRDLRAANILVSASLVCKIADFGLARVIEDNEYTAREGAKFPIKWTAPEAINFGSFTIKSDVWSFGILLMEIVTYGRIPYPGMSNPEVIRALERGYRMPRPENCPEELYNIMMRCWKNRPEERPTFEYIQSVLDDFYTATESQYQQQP

Sequence of Tyrosine-protein kinase Blk (Homo sapiens) (P51451 2-505 limits assumed): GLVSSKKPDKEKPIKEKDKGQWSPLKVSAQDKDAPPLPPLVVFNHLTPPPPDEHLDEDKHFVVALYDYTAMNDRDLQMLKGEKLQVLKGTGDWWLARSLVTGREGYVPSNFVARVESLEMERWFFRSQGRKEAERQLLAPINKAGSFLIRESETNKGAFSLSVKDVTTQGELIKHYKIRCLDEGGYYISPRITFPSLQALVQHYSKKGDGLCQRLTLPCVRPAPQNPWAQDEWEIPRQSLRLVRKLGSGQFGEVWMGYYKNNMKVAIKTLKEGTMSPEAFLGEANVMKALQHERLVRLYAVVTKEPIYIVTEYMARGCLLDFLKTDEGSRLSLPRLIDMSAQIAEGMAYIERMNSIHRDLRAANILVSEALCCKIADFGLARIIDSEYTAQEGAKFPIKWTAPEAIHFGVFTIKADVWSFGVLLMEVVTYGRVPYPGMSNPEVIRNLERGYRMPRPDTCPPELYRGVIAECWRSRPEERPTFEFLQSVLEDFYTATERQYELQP
Sequence of Epidermal growth factor receptor (Homo sapiens) (P00533 whole entry): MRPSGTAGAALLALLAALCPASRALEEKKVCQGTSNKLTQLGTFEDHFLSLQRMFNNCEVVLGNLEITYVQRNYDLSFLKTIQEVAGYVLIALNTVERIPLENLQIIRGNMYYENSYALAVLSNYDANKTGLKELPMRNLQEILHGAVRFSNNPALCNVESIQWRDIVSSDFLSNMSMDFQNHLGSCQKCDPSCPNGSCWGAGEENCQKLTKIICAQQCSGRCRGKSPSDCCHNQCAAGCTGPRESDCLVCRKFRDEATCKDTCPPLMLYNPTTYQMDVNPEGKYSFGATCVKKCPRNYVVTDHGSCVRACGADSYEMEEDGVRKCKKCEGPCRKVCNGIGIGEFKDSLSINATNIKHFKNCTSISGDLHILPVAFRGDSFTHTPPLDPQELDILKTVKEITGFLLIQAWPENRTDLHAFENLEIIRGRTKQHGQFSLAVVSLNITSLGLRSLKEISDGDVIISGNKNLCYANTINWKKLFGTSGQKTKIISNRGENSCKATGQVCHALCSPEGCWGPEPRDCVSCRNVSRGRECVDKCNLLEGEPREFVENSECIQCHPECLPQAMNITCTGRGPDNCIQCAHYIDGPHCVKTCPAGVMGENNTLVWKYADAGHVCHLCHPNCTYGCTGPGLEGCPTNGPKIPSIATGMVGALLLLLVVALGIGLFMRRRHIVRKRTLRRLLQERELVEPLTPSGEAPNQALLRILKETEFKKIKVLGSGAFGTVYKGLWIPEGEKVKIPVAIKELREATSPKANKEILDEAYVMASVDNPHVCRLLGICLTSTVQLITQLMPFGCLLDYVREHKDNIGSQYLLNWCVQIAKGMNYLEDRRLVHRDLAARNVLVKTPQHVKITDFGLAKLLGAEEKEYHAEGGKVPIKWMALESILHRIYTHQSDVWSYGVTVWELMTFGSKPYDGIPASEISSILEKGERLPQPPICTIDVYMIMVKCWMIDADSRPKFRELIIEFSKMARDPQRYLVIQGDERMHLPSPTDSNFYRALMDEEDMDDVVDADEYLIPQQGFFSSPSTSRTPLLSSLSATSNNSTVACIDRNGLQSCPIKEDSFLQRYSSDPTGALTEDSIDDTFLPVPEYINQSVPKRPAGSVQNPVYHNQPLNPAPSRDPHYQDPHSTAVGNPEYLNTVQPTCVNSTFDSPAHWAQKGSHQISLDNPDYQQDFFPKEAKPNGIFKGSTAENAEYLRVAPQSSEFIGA
Sequence of Serine/threonine-protein kinase PAK 6 (Homo sapiens) (Q9NQU5 whole entry, looked up): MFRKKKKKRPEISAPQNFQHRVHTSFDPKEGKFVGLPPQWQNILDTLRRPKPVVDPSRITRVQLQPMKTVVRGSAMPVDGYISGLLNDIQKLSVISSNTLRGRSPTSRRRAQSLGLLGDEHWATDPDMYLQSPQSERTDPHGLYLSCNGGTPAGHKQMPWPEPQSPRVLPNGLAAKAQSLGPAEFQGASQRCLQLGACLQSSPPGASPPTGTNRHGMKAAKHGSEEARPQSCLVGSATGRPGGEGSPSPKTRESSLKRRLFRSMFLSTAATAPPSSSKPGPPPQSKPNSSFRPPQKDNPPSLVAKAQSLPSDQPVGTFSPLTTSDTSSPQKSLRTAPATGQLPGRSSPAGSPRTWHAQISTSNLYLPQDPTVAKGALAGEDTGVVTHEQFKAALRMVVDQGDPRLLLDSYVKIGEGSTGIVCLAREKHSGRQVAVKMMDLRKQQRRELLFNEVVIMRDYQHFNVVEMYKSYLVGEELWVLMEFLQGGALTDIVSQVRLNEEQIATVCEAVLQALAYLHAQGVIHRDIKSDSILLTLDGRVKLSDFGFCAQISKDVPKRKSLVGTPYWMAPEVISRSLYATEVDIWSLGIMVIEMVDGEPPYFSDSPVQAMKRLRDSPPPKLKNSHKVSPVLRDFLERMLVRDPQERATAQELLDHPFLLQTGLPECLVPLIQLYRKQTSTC
Sequence of LIM domain kinase 1 (P53667 whole entry, looked up, the tested form may be a part): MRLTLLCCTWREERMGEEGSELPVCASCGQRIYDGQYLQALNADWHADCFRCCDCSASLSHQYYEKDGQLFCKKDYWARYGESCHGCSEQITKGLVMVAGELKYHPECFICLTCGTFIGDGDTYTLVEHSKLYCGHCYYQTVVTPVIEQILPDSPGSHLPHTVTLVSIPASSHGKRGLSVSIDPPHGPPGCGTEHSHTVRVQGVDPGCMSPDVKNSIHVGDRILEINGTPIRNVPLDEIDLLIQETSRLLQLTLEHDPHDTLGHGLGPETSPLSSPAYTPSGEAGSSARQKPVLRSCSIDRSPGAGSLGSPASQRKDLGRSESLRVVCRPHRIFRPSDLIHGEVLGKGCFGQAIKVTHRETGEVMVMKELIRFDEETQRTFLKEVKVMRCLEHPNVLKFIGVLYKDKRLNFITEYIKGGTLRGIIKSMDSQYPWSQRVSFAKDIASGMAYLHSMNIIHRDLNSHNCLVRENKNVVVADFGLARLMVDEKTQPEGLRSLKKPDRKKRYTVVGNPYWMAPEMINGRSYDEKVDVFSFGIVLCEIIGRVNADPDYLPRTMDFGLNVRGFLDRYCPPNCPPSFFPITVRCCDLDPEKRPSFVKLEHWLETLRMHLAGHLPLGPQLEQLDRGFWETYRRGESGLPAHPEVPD
Sequence of Tyrosine-protein kinase Yes (Homo sapiens) (P07947 2-543 limits assumed): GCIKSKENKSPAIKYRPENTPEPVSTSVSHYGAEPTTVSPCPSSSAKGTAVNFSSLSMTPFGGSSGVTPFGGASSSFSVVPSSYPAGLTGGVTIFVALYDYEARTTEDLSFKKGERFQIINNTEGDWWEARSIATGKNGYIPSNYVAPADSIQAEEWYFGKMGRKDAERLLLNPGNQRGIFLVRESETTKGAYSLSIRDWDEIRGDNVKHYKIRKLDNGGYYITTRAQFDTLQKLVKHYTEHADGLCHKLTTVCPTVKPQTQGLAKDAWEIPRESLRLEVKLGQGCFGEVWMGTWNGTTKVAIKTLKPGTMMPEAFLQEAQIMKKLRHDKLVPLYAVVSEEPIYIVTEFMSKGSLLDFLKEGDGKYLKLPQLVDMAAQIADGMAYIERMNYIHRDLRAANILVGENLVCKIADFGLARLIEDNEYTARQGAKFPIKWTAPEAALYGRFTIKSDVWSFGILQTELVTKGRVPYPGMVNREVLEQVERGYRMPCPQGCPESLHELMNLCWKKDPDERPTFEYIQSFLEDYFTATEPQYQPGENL
Sequence of 5'-AMP-activated protein kinase catalytic subunit alpha-1 (Homo sapiens) (Q13131 whole entry, looked up): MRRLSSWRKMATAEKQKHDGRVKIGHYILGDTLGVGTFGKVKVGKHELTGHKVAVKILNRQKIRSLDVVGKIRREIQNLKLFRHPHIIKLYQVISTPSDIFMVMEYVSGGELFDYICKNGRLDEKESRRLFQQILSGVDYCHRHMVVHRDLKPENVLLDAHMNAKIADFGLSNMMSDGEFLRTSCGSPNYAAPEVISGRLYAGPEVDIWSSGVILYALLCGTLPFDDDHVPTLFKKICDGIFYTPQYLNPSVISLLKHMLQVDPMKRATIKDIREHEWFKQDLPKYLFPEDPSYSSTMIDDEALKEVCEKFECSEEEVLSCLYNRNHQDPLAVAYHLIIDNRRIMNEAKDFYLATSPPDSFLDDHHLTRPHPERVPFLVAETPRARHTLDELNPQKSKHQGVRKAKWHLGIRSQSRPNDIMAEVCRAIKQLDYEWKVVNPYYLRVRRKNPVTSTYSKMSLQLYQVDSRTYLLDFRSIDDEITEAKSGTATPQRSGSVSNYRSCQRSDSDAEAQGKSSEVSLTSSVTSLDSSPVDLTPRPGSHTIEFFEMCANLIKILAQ

Row | inhibition [1] [%] | inhibition [2] [%] | inhibition [3] [%] | inhibition [4] [%] | inhibition [5] [%] | inhibition [6] [%] | inhibition [7] [%] | inhibition [8] [%] | inhibition [9] [%] | inhibition [10] [%] | inhibition [11] [%] | inhibition [12] [%] | inhibition (LIM domain kinase 1) [%] | inhibition [13] [%] | inhibition [14] [%] | SMILES
1 | < 50 | < 50 | < 50 | 84 | 99 | 86 | < 50 | 96 | 70 | < 50 | < 50 | 100 | < 50 | < 50 | 78 | N[C@H]1CC[C@H](Nc2nccc(-n3nnc4ccccc43)n2)CC1
2 | < 50 | < 50 | < 50 | 89 | < 50 | < 50 | < 50 | 84 | < 50 | < 50 | < 50 | < 50 | 77 | < 50 | < 50 | O[C@H]1CC[C@H](Nc2nccc(-n3ccc4ccccc43)n2)CC1
3 | < 50 | < 50 | < 50 | 88 | 88 | < 50 | < 50 | 99 | < 50 | < 50 | < 50 | 86 | 87 | < 50 | < 50 | O[C@H]1CC[C@H](Nc2nccc(-n3nnc4ccccc43)n2)CC1
4 | < 50 | < 50 | < 50 | 94 | < 50 | < 50 | < 50 | 100 | < 50 | < 50 | < 50 | 75 | 88 | < 50 | < 50 | O[C@H]1CC[C@H](Nc2nccc(-n3ncc4ccccc43)n2)CC1

The next lines start with the compound.

Row | SMILES | inhibition [1] [%] | inhibition [2] [%] | inhibition [3] [%] | inhibition [4] [%] | inhibition [5] [%] | inhibition [6] [%] | inhibition [7] [%] | inhibition [8] [%] | inhibition [9] [%] | inhibition [10] [%] | inhibition [11] [%] | inhibition [12] [%] | inhibition (LIM domain kinase 1) [%] | inhibition [13] [%] | inhibition [14] [%]
5 | O[C@H]1CC[C@H](Nc2nccc(-c3n[nH]c4ccccc34)n2)CC1 | < 50 | < 50 | 80 | 94 | 92 | 92 | 78 | 100 | < 50 | 86 | 68 | 87 | 96 | 95 | 66
6 | O=C([C@H]1CC[C@H](Nc2nccc(-n3nnc4ccccc43)n2)CC1)N1CCOCC1 | < 50 | < 50 | < 50 | < 50 | 93 | < 50 | < 50 | 98 | < 50 | < 50 | < 50 | 97 | 78 | < 50 | < 50
7 | CS(=O)(=O)CCCOc1cccc2c1ccn2-c1ccnc(N[C@H]2CC[C@H](C(=O)N3CCC(O)CC3)CC2)n1 | – | – | – | – | – | – | – | > 85 | – | – | – | – | > 85 | – | –
